Consider 39 molecules from ChEMBL document CHEMBL4513216, “Probing the Open Global Health Chemical Diversity Library for Multistage-Active Starting Points for Next-Generation Antimalarials” (ACS Infect Dis, 2020).

A short description of this data set: Toxicity liver stage against HepG2, at 10uM. It counts as cell-based. Conditions: human, HepG2-A16-CD81EGFP cells; read-out: INHIBITION
On the set-up: test concentration 10 uM, cell line HepG2-A16-CD81EGFP. The method in brief:
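Uninfected HepG2-A16-CD81EGFP cells, 3 × 10^3 per well, 1536-well, plated on prespotted compound at 10 μM final, parasite-free screening media added to match infected plates; puromycin 10 μM positive, DMSO 0.5% negative; run in parallel with 48 h PbLuc assay at 37 °C, 5% CO2; viability by CellTiter-Glo luminescence, normalized to controls.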
As for `CN1CCC(N(C)C(=O)Nc2ccc(Cl)cc2)CC1`, the cytotoxicity at 10 µM is -0.211%. Regarding `Cc1occc(=O)c1OCC(=O)N1CCN(c2cccc(Cl)c2)CC1`, the cytotoxicity at 10 µM is -1.18%. The figure for `Cn1nc(-c2ccccc2NC(=O)c2cncc(Br)c2)ccc1=O` is 0.461%; for `O=C(CC1CC1)NC1CCc2c(ccc(=O)n2CC2CC2)C1` (centres undefined) it is 6.34%; for `CN(Cc1ccncc1)C1CC2(CCN(C(=O)c3ccnnc3)CC2)C1` it is -5.45%. With `CC1=N[C@@]2(CC[C@@H]3CN(C(=O)NCC(C)C)C[C@@H]32)C(=O)N1C`, the cytotoxicity at 10 µM turned out to be 5.01%.

For the molecule `O=C1NC(c2ccccc2)=N[C@@]12CC[C@@H]1CN(Cc3ccoc3)C[C@@H]12`, the cytotoxicity at 10 µM was 5.22%. As to `COCC1CN(Cc2cc(C)on2)Cc2cn(CC3CC3)nc21` (centres undefined), the cytotoxicity at 10 µM is 8.91%. The figure for `O=C(c1cccs1)N1CC(C(=O)N2CCCC2)C2(CCOCC2)C1` (centres undefined) is -2.64%; for `O=C(Nc1ccccc1)C1CN(Cc2nccs2)CC12CCOCC2` (centres undefined) it is 1.61%; for `Cc1[nH]/c(=N/C(=O)Cn2nc(N3CCOCC3)ccc2=O)sc1C` it is 1.81%. The figure for `Cc1ccc(Cn2c(=O)[nH]c3cccnc3c2=O)cc1` is 1.61%. The figure for `O=c1[nH]c(N2CCCCC2)nc2nccc(-c3ccc4c(c3)OCO4)c12` is 9.54%; for `Cc1ccc(NC(=O)c2n[nH]c(-n3cnnc3)n2)cc1` it is 6.33%. Turning to `CN(CC1(O)CCN(c2ccnc3ccncc23)CC1)C(=O)CCN`, the cytotoxicity at 10 µM is -6.86%. The figure for `COc1ccc(-c2cc3nc([C@H](C)NC(=O)C4CC4)nn3cn2)cc1` is -27%; for `COc1ccc(CNc2ncc(-c3cc(C)no3)c(C(C)C)n2)cc1` it is 2.73%; for `O=C(NC1CCCc2nc(N3CCOCC3)ncc21)C1CCCC1` (centres undefined) it is -2.3%.

For `O=C1CCC(=O)N1CCn1nnc(-c2cccc(Cl)c2)n1`, the cytotoxicity at 10 µM is -5.05%. The figure for `Cc1nc(-c2ccco2)ccc1C(=O)NCC(=O)N1CCCCC1` is -7.76%; for `CCCc1cc(NC2CCc3nc(C(C)C)nn3C2)n2ncnc2n1` (centres undefined) it is -1.41%. The figure for `CCOc1cccc(C(=O)NCCC(=O)NCc2ccncc2)c1` is 0.961%; for `Cc1noc(C(C)N2CCN(c3ccc(C#N)cn3)CC2)n1` (centres undefined) it is -0.871%.

As to `Cc1nnc(NCCC(=O)N(C)Cc2ccccc2)c(C#N)c1C`, the cytotoxicity at 10 µM is -1.04%. The figure for `CNS(=O)(=O)CC(=O)N(Cc1c(F)cccc1F)C1CCCC1` is -1.98%; for `NC(=O)CCNCc1c(Cl)cccc1N1CCCC1` it is 8.15%; for `N#Cc1ccc(NC2CCN(Cc3ccccn3)CC2)c(F)c1` it is 0.109%.

With `O=C(CN1CCCNC1=O)N1CCCC(c2nccs2)C1` (centres undefined), the cytotoxicity at 10 µM is -12.5%. On to `O=C(CCc1nc(Cl)n[nH]1)N1C[C@@H](CN2CCCCC2)[C@@H](CO)C1`, for which the cytotoxicity at 10 µM is -0.104%. As to `CN(C)C[C@H]1C[C@@H](CO)CN(C(=O)CCc2nc(Cl)n[nH]2)C1`, the cytotoxicity at 10 µM is -3.73%. As for `CCNc1ccnc(NCC2CNCCO2)n1` (centres undefined), the cytotoxicity at 10 µM came out at 3.71%.

`Fc1ccc(OC2CCN(CCn3cncn3)CC2)cc1`: the cytotoxicity at 10 µM was -5.92%. `Cc1cncc(C(=O)N2CCCC(O)(CN(C)C)CC2)c1` (centres undefined): the cytotoxicity at 10 µM stood at 6.22%. In the case of `CCOCCn1nc(C)cc1C(=O)N1CC[C@](C)(O)C(C)(C)C1`, the cytotoxicity at 10 µM was found to be 0.429%.

Regarding `CN1C[C@@H](n2cnc(-c3ccccc3)c2-c2c[nH]cn2)C[C@H]1C(=O)O`, the cytotoxicity at 10 µM was 0.791%. `CCOc1ccc(C(=O)CCC(=O)NCc2cncn2CC)cc1C`: the cytotoxicity at 10 µM was 0.902%.

In the case of `CCn1cc(NC(=O)NCC(c2cccc(OC)c2)N(C)C)cn1` (centres undefined), the cytotoxicity at 10 µM is -7.25%. Consider `O=c1ccc2c(n1Cc1cccnc1)CCN(CC1CCOC1)CC2` (centres undefined), for which the cytotoxicity at 10 µM was found to be 8.13%. Turning to `CN(C)C(=O)[C@H]1C[C@H]2CN(c3ncccn3)C[C@@H]1O2`, the cytotoxicity at 10 µM was 6.1%.
